Assay results from PubChem BioAssay AID463111 (Johns Hopkins Ion Channel Center, 2010).
Screen size: about 310,000 compounds; about 2,800 (0.9%) were called active.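 Rule for the calls: active = B-score of the integrated calcium signal more than 4 SD below the library mean, with starting fluorescence not abnormally high; inactive = the rest.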 Many of the other results were omitted from the sample, so actives are more common in it than they were.

Experiment: RGS4 potentiators or activators, primary screen, cell-based, HEK293 M3R inducible RGS4, calcium flux (AID 463111);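 for B-score: negative B-score means reduced calcium response which marks RGS4 activation or potentiation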
Conditions: HEK293 M3R/inducible RGS4, carbachol calcium flux Fluo4, at 10 µM; stronger effect = lower value
Outline: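 Also added: carbachol at ECmax as muscarinic agonist stimulus; Assay system: HEK293 cells with stable M3R and inducible RGS4; Timing: overnight RGS4 induction, 30 min dye load 37 °C, 20 min compound RT; Measured by: Fluo4-AM (2 µM) calcium-flux fluorescence, kinetic read.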
For `O=C(NCCc1c[nH]c2ccccc12)c1cc2ccccc2oc1=O`, the B-score was “inactive”.
With `Nc1nc(SCc2cccc(Br)c2)n[nH]1` the B-score was “inactive”.
For `CCOC(=O)CNC(=O)N1c2ccccc2Sc2ccccc21`, the B-score was “inactive”.
For `O=C(c1cc2ccccc2o1)N1CCN(Cc2ccccc2)CC1`, the B-score was “inactive”.
For `CC(NS(=O)(=O)c1ccc(OCC(=O)N2CCCC2)cc1)c1ccccc1` (stereo unspecified), the B-score was “inactive”.
With `COc1cccc(/C=N/Nc2cc(C)nc(-c3ccccc3O)n2)c1O` the B-score was -11.4 (active).
In the case of `c1ccc2c(c1)CSc1sccc1C2=C1CCNCC1`, the B-score was -7.49 (active).
For `COc1ccc(C(=O)Oc2ccc(-c3nnco3)cc2)cc1S(=O)(=O)N1CCOCC1`, the B-score was “inactive”.
In the case of `O=C(Cc1ccc(F)cc1)N1CCN=C1SCc1cccc([N+](=O)[O-])c1`, the B-score was “inactive”.
For `CN(C)CCCNC(=O)c1cc(C(=O)Cc2ccc(Cl)cc2)c[nH]1`, the B-score was “inactive”.
For `O=C(NCc1ccccc1)C1CCCN(c2nc3ccsc3c(=O)s2)C1` (stereo unspecified), the B-score was “inactive”.
For `CCCCCCCCCCOC(=O)Cn1c(COc2cccc(OC)c2)[n+](C)c2ccccc21`, the B-score was “inactive”.
In the case of `COc1ccc(C(=O)/C=C/c2ccc(-c3ccccc3)cc2)cc1CSCC(=O)O`, the B-score was -7.93 (active).
In the case of `CCOc1ccc(CNC(=O)C2CCC(=O)N2C2CCCC2)cc1OC` (stereo unspecified), the B-score was “inactive”.
For `CC(CC(=O)Nc1ccc(F)cc1F)S(=O)(=O)c1ccc2c(c1)NC(=O)CO2` (stereo unspecified), the B-score was “inactive”.
For `Cc1ccc(OS(=O)(=O)c2ccc(-c3csc(C)n3)s2)c(C)c1`, the B-score was -9.64 (active).
With `Cc1cccc(C(C)C)c1NC(=O)COC(=O)C1CC(=O)N(Cc2ccccc2)C1` (stereo unspecified) the B-score was “inactive”.
With `CCS(=O)(=O)C1=NSC2=NC(=O)/C(=C\c3cc(C)n(-c4cccc(OC)c4)c3C)C(=N)N21` the B-score was -7.01 (active).
With `C=CCNC(=O)COC(=O)CNC(=O)c1cc(Cl)cc([N+](=O)[O-])c1` the B-score was “inactive”.
With `CCOC(=O)c1c(-c2ccccc2)csc1NC(=S)NC(=O)c1ccccc1` the B-score was “inactive”.
For `CCC1CCCCN1CCCNC(=O)Cn1nc(-c2ccccc2)ccc1=O` (stereo unspecified), the B-score was “inactive”.
For `CN(C)CCCN1C(=O)CSC1c1ccc([N+](=O)[O-])cc1` (stereo unspecified), the B-score was “inactive”.
For `FC(F)(F)C1CCCN(c2nsc3ccccc23)C1` (stereo unspecified), the B-score was “inactive”.
With `CCC1CCc2c(sc(NC(C)=O)c2C#N)C1` (stereo unspecified) the B-score was “inactive”.
For `Nc1cc(N)nc(SCc2ccc(Cl)cc2)n1`, the B-score was “inactive”.
With `COc1ccc(C(CC(=O)c2ccccc2)S(=O)(=O)c2ccccc2)cc1` (stereo unspecified) the B-score was “inactive”.
In the case of `COC(=O)c1ccccc1NC(=O)CN(Cc1ccc(Cl)cc1)S(C)(=O)=O`, the B-score was “inactive”.
In the case of `O=C(NCCCN1CCOCC1)c1cc2c(s1)CCC2`, the B-score was “inactive”.
With `COc1cc(/C=C(\C#N)c2nc3c(s2)CC(C)CC3)ccc1O` (stereo unspecified) the B-score was “inactive”.
In the case of `COc1ccc2[nH]cc(/C=C(/C#N)S(=O)(=O)c3ccccc3)c2c1`, the B-score was “inactive”.
In the case of `O=C(COC(=O)c1cnccn1)Nc1ccc(Cl)cc1C(F)(F)F`, the B-score was “inactive”.
With `c1ccc(-c2ccccc2OCCN2CCCCC2)cc1` the B-score was “inactive”.
With `Cc1oc(C(N)=O)cc1COc1ccc(C(N)=O)cc1` the B-score was “inactive”.
For `COCCNc1cc(-c2ccccc2)nc2cc(-c3cccc(F)c3)nn12`, the B-score was -7.61 (active).
With `COc1cccc(C(=O)N2CCCC(CCC(=O)NCc3ccc(F)c(F)c3)C2)c1` (stereo unspecified) the B-score was “inactive”.
In the case of `CCOc1ccc(C(CC(=O)O)NC(=O)COc2ccccc2)cc1` (stereo unspecified), the B-score was -7.76 (active).
In the case of `Cc1cccc2sc(N(CCCN(C)C)C(=O)CCS(=O)(=O)c3ccccc3)nc12`, the B-score was -8.92 (active).
For `CCOc1ccc(S(=O)(=O)Nc2ccc(C(=O)NCCCN3CCCC3=O)cc2)cc1`, the B-score was “inactive”.
With `CCN(Cc1ccncc1)C(=O)CCc1ccccc1` the B-score was “inactive”.
In the case of `CCOC(=O)c1csc(NC(=O)c2ccc(S(=O)(=O)N3CCCC3)cc2)n1`, the B-score was “inactive”.
With `COc1ccc(C2c3ccc(O)cc3Oc3ncn(CCCO)c(=N)c32)cc1OC` (stereo unspecified) the B-score was “inactive”.
For `CSc1ccc(/C=C2\NC(=O)NC2=O)cc1`, the B-score was “inactive”.
For `CCOC(=O)C1C(c2ccc(Cl)cc2)NC(=S)NC1(O)C(F)(F)F` (stereo unspecified), the B-score was “inactive”.
For `CCn1ccnc1CN1CCCC(C(=O)c2ccc3c4c(cccc24)CC3)C1` (stereo unspecified), the B-score was “inactive”.
With `CN(C)S(=O)(=O)N1CCC(Oc2cccc(C(=O)NCCCC3CCCC3)c2)CC1` the B-score was -7.71 (active).
With `Cc1cc(C)cc(C(=O)N2CCN=C2SCc2ccc([N+](=O)[O-])cc2)c1` the B-score was -8.97 (active).
For `Cc1ccc(-c2nc(-c3cccnc3)sc2CC(=O)Nc2ccc(C)c(Cl)c2)cc1`, the B-score was “inactive”.
With `COc1ccc(N2CCN(S(=O)(=O)c3ccc4c(c3)N(C(C)=O)CCO4)CC2)cc1` the B-score was “inactive”.
In the case of `CCS(=O)(=O)Nc1ccc(C2=NN(C(C)=O)C(c3cccs3)C2)cc1` (stereo unspecified), the B-score was “inactive”.
With `Cc1cccc(-c2nc3ccc(C(=O)NCCN4CCN(C)CC4)cc3nc2-c2cccc(C)c2)c1` the B-score was -8.03 (active).
For `O=C(Nc1ccccc1C(=O)N1CCOCC1)C1CCC(=O)N1C1CCCC1` (stereo unspecified), the B-score was “inactive”.
